Assays:
[1] = Docetaxel plasma pharmacokinetics in patients; format: in vivo; conditions: human
[2] = Phase 1 safety monitoring of PX-866 with docetaxel; format: in vivo, human
Summary of the method: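 Open-label dose escalation in cohorts of 6–9 patients at 4, 6 or 8 mg oral daily test compound plus docetaxel 75 mg m−2 IV every 21 days, with dexamethasone premedication. All patients receiving ≥1 dose had vital signs, labs and exams; AEs were graded by NCI CTCAE v4.02. DLTs included related grade ≥3 events, febrile grade 3/4 neutropenia, platelets <25 000 per μl and ANC <500 per μl for >7 days.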

NSCLC = conditions: ref Roberts et al, 2004, Horstmann et al, 2005, Schuette et al; cited from earlier work
[3] = plasma, intravenous, 75 mg m^-2

## CC(=O)O[C@@]12CO[C@@H]1C[C@H](O)[C@@]1(C)C(=O)[C@H](O)C3=C(C)[C@@H](OC(=O)[C@H](O)[C@@H](NC(=O)OC(C)(C)C)c4ccccc4)C[C@@](O)([C@@H](OC(=O)c4ccccc4)[C@H]21)C3(C)C [docetaxel]
[1]; in vivo
  exposure in the presence of PX-866: not affected
[1]; plasma, intravenous
  AUC(0-t): 851 ng·h/mL
  MRT inf: 13.9 h
  Tmax: 0.19 h
  Vd: 2690 L
  clearance: 2570 mL/min
[1]; [3]
  AUC(0-t): 1200 ng·h/mL
  MRT inf: 15.2 h
  Tmax: 0.19 h
  Vd: 2990 L
  clearance: 2390 mL/min
[1]; plasma, intravenous, AUCINF, C2D1 (with PX-866), mean, N=35, plasma
  AUC(0-inf): 1110 ng·h/mL
[1]; plasma, intravenous, Cmax, C2D1 (with PX-866), mean, N=35, plasma
  Cmax: 539 ng/mL
[1]; plasma, intravenous, Half-life, C2D1 (with PX-866), mean, N=35, plasma
  half-life: 13.1 h
[2]; 18 out of 43
  patients requiring docetaxel dose reduction: 42%
[2]; PX-866 with docetaxel
  SAE related to docetaxel: ataxia: 1 N
  SAE related to docetaxel: febrile neutropenia: 1 N
  SAE related to docetaxel: mental status changes: 1 N
  SAE related to docetaxel: nausea: 2 N
  SAE related to docetaxel: pneumonia: 1 N
  SAE related to docetaxel: vomiting: 3 N
[2]; PX-866 with docetaxel, 43 patients
  gastrointestinal disorders, docetaxel-related: 79.1%
[2]; PX-866 with docetaxel, N=43
  Grade 3/4 AE related to docetaxel: anaemia: 2 N
  Grade 3/4 AE related to docetaxel: diarrhoea: 3 N
  Grade 3/4 AE related to docetaxel: leucopenia: 4 N
  Grade 3/4 AE related to docetaxel: nausea: 2 N
  Grade 3/4 AE related to docetaxel: vomiting: 3 N
[2]; after SD or better with combination, continued single-agent PX-866
  patients in whom docetaxel was discontinued due to toxicity: eight
[2]; of 18 with dose reduction
  patients requiring docetaxel dose reduction due to neutropenia: Fourteen
NSCLC
  PR rate, second-line docetaxel in NSCLC: 13%
  PR−SD rate, second-line docetaxel in NSCLC: 50%
